These results are taken from paper PMC7586065 (Neoplasia (New York, N.Y.), 2020).

Like-named read-outs stand apart in the source and are kept apart here.

Broadly, the IC50 is the concentration at which inhibition is half-maximal. By AUC(0-t) is commonly meant exposure summed from dosing to a finite time, without extrapolation to infinity. The low end stands for less exposure, the high end for more exposure. For orientation: Cmax means the maximum level reached in the sampled fluid or tissue. By half-life is commonly meant the time needed for the level to fall by half in the phase considered. A lower half-life goes with fast loss. Usually Tmax stands for the time from dosing to the highest level. By EC50 is commonly meant the concentration at which the effect is half-maximal.

Series [1] concerns PI3Kα. The note with it: cited from earlier work.
Series [2] has as its system PI3Kγ. To be noted: cited from earlier work.
Series [3] relates to Pfeiffer. The note with it: data in the literature; cited from earlier work.
Series [4] concerns OCI-LY19. To be noted: data in the literature; cited from earlier work.
Series [5] deals with Toledo. The note with it: data in the literature; cited from earlier work.
The subject of series [6] is WSU-DLCL2. To be noted: data in the literature; cited from earlier work.
Series [7] concerns the target PI3Kα (Mus musculus, UniProt P42337). In words: Cell-based pAKT AlphaLISA, IGF-1 stimulated C2C12 cells.
The target of series [8] is PI3Kγ (Mus musculus, UniProt Q9JHG7). The series is described as follows: Cell-based pAKT AlphaLISA, C5a stimulated RAW264.7 cells. A digest of the protocol: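 RAW264.7 cells (DMEM, 10% FBS, penicillin/streptomycin, 37 °C) were stimulated with 80 ng/mL C5a for 5 min and given ten test-compound concentrations (0–100 µM) in triplicate. The PI3Kδ comparator used Raji cells stimulated with 3 µg/mL anti-IgM F(ab')2 for 10 min, dosed 0–3000 nM. pAKT was quantified by AlphaLISA, and IC50 was taken from signal–concentration curves.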

Series [9] can be described thus: Pharmacokinetics in xenograft model. The class given is in vivo, SCID mice. To be noted: CB17 SCID, mouse, plasma, po. In a few lines:
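CB17 SCID mice bearing subcutaneous SU-DHL-6 tumours received test compound orally once daily in 1% carboxymethylcellulose/0.5% Tween 80. Heparinised blood was drawn predose and at 10, 30, 60, 120, 360, 600 and 1440 min on days 1 and 14. Plasma was spun at 4500 rpm, 10 min, 4 °C, then assayed by LC-MS/MS against a stable-isotope internal standard. Sub-LLOQ values were excluded.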

The test system of series [10] is PI3Kδ signaling. To be noted: read-out: EC50 of inhibition of PI3Kδ signaling; cell-based assay; cited from earlier work.
Where [11] appears, read: 100 mg/kg, 100 mg/kg once daily oral, day 1.
[12] abbreviates: 100 mg/kg, 100 mg/kg once daily oral, day 14.
Where [13] appears, read: 200 mg/kg, 200 mg/kg once daily oral, day 1.
The mark [14] stands for this setting: 200 mg/kg, 200 mg/kg once daily oral, day 14.

Sequence of PI3Kα (P42337 whole entry): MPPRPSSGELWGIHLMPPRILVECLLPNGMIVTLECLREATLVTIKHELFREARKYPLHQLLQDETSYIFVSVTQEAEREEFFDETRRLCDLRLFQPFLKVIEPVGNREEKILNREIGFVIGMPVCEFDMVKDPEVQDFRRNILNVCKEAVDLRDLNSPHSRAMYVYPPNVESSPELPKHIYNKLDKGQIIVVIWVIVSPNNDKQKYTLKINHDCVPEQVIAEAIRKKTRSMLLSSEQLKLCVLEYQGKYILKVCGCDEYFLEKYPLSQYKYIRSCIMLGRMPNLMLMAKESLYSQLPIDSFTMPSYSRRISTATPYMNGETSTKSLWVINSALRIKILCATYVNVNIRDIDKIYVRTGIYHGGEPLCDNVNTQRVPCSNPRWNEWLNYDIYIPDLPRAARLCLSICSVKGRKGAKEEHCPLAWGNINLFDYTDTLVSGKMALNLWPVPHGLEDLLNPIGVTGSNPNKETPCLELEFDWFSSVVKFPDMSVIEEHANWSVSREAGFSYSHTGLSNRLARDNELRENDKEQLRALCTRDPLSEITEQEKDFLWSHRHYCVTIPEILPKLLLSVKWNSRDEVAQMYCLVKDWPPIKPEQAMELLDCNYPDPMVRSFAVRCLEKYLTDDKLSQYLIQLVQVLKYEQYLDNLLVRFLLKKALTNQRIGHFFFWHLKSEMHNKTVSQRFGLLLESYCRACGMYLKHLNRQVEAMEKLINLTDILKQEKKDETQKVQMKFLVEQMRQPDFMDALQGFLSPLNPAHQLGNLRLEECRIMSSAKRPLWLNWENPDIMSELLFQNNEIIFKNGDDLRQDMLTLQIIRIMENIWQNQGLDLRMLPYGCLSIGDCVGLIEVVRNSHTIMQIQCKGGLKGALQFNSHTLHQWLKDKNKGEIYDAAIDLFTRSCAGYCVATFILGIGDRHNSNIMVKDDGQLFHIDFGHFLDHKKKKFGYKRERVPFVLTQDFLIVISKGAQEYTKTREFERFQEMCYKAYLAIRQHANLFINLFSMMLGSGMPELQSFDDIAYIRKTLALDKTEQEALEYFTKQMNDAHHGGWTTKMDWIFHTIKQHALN
Sequence of PI3Kα (P26450 whole entry partner): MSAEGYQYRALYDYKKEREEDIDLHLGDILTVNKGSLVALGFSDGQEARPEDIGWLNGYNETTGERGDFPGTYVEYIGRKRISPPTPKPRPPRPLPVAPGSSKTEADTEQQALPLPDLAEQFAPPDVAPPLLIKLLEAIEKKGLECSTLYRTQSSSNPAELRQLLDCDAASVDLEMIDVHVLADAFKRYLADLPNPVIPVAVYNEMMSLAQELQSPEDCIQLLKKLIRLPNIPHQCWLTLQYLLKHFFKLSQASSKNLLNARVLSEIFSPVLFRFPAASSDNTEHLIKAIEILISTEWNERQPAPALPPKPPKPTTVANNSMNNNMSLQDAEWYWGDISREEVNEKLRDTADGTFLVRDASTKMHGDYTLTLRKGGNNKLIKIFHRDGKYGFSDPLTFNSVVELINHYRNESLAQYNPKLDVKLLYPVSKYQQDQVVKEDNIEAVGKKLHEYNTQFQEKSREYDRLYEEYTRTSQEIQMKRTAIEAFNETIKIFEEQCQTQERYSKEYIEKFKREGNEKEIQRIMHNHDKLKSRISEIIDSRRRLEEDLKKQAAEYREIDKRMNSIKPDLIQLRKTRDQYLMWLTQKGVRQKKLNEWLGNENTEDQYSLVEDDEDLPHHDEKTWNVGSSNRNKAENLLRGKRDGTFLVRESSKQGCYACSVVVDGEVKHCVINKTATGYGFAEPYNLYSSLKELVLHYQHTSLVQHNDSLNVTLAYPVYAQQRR
Sequence of PI3Kγ (Q9JHG7 whole entry): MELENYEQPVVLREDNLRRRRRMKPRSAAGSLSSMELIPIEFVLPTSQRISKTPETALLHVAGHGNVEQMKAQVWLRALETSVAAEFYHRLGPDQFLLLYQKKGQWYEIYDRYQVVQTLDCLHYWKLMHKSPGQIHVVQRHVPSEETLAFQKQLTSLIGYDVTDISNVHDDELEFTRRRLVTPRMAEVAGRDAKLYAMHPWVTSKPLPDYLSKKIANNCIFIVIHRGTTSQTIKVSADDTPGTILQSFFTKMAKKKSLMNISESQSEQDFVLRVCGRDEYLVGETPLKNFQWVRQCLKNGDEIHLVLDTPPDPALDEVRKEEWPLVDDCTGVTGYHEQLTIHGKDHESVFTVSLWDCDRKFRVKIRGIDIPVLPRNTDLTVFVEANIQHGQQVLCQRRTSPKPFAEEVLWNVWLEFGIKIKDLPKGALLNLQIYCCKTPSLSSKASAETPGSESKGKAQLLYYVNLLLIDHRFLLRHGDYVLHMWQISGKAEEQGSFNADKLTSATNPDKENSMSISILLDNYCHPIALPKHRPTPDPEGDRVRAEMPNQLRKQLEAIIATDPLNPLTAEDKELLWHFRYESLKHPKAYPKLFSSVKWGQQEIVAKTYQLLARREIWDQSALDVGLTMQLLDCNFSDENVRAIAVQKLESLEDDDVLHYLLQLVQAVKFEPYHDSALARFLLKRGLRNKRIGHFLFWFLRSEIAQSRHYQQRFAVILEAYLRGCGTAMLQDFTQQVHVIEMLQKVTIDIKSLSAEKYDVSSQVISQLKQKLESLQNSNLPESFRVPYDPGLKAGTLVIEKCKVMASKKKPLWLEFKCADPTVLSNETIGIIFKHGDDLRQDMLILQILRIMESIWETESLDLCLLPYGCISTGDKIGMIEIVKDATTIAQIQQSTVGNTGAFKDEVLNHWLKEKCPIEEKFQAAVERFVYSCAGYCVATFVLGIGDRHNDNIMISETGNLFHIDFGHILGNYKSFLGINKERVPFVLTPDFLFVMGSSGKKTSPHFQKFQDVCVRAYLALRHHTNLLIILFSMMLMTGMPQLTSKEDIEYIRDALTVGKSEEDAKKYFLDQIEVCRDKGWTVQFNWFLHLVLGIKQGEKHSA

Take `COc1c(OCCCN2CCOCC2)ccc2c1N=C(NC(=O)c1cnc(N)nc1)N1CCN=C21` [Copanlisib]: the IC50 in series [1] was […]; in [2], […]; in series [3], 0.849 nM; in [4], 1990 nM; in [5], 3500 nM; in series [6] it was 123 nM.
For the molecule `C[C@H](Nc1ncnc2nc[nH]c12)c1cc2cccc(Cl)c2c(=O)n1-c1ccccc1` [Duvelisib], the IC50 in [1] (data in the literature) is […]; in series [2] (data in the literature), […].
In the case of `CC[C@H](Nc1ncnc2[nH]cnc12)c1nc2cccc(F)c2c(=O)n1-c1ccccc1` [Idelalisib], the IC50 was over 30000 nM in series [7] and 1120 nM in series [8]. The AUC(0-t) in series [9] (setting [11]) worked out at 6930 ng·h/mL; in series [9] (setting [12]), 5520 ng·h/mL; in series [9] (setting [13]) it was 29900 ng·h/mL; in series [9] (setting [14]), 22400 ng·h/mL. Moreover, the Cmax in [9] (setting [11]) amounted to 4.17 ± 9.89 µM; in series [9] (setting [12]), 5.05 ± 6.05 µM; in series [9] (setting [13]) it was 11.1 µM; in [9] (setting [14]), 8.09 ± 0.93 µM. The half-life in [9] (100 mg/kg, T1/2, 100 mg/kg once daily oral, day 1) is 3.4 ± 2 h; in series [9] (100 mg/kg, T1/2, 100 mg/kg once daily oral, day 14) it was 1.8 ± 0.6 h; in series [9] (200 mg/kg, T1/2, 200 mg/kg once daily oral, day 1), 1.9 ± 0.5 h; in series [9] (200 mg/kg, T1/2, 200 mg/kg once daily oral, day 14), 4.3 ± 1.1 h. Moreover, the Tmax in series [9] (setting [11]) worked out at 0.7 ± 0.3 h; in series [9] (setting [12]) it was 0.4 ± 0.2 h; in series [9] (setting [13]), 0.8 ± 0.3 h; in series [9] (setting [14]) it was 0.7 ± 0.3 h. In addition, the EC50 in series [10] was 8.9 nM.
